Measurements as given in ChEMBL document CHEMBL1153240, “Microwave assisted synthesis and in vitro cytotoxicities of substituted (Z)-2-amino-5-(1-benzyl-1H-indol-3-yl)methylene-1-methyl-1H-imidazol-4(5H)-ones against human tumor cell lines” (2010).

Tests used:
Assay type in all cases: functional
SNB-75 = assay: Cytotoxicity against human SNB75 cells
Summary of the method: (§1)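 NCI 60-cell-line panel, five-dose response study. Effect is plotted against log10 drug concentration for each cell line. GI50 is the molar concentration giving a 50% reduction in net protein increase relative to control cells. LC50 is the concentration lethal to 50% of cells.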

HCT-116 = assay: Cytotoxicity against human HCT116 cells; summary of the method: as §1
SNB-19 = assay: Cytotoxicity against human SNB19 cells; summary of the method: as §1
[1] = Cytotoxicity against human Hs 578T cells; summary of the method: as §1
NCI-H322M = assay: Cytotoxicity against human NCI-H322M cells; summary of the method: as §1
A498 = assay: Cytotoxicity against human A498 cells; summary of the method: as §1
HOP-62 = assay: Cytotoxicity against human HOP62 cells; summary of the method: as §1
IGROV-1 = assay: Cytotoxicity against human IGROV1 cells; summary of the method: as §1
A549 = assay: Cytotoxicity against human A549 cells; summary of the method: as §1
LOX IMVI = assay: Cytotoxicity against human LOXIMVI cells; summary of the method: as §1
CCRF-CEM = assay: Cytotoxicity against human CCRF-CEM cells; summary of the method: as §1
NCI-H226 = assay: Cytotoxicity against human NCI-H226 cells; summary of the method: as §1
SK-MEL-2 = assay: Cytotoxicity against human SK-MEL-2 cells; summary of the method: as §1
NCI-H23 = assay: Cytotoxicity against human NCI-H23 cells; summary of the method: as §1
Malme-3M = assay: Cytotoxicity against human MALME-3M cells; summary of the method: as §1
MOLT-4 = assay: Cytotoxicity against human MOLT4 cells; summary of the method: as §1
KM12 = assay: Cytotoxicity against human KM12 cells; summary of the method: as §1
U-251 = assay: Cytotoxicity against human U251 cells
Summary of the method: (§2)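 NCI 60 human tumor cell line panel, five-dose dose-response study. Cytotoxic effect was plotted against log10 drug concentration for each cell line. GI50 is the molar concentration giving 50% reduction in net protein increase versus control cells. LC50 is the concentration lethal to 50% of cells.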

786-0 = assay: Cytotoxicity against human 786-0 cells; summary of the method: as §1
SN12C = assay: Cytotoxicity against human SN12C cells; summary of the method: as §1
COLO 205 = assay: Cytotoxicity against human COLO205 cells
Summary of the method: (§3)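 NCI 60-cell-line panel, five-concentration dose-response. Cytotoxic effect was plotted against log10 drug concentration for each line. GI50 is the molar concentration giving a 50% reduction in net protein increase relative to control cells. LC50 is the concentration lethal to 50% of cells. Both were read from the curves.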

NCI-H522 = assay: Cytotoxicity against human NCI-H522 cells; summary of the method: as §1
NCI-H460 = assay: Cytotoxicity against human NCI-H460 cells; summary of the method: as §1
MDA-MB-468 = assay: Cytotoxicity against human MDA-MB-468 cells; summary of the method: as §1
OVCAR-8 = assay: Cytotoxicity against human OVCAR8 cells; summary of the method: as §1
OVCAR-3 = assay: Cytotoxicity against human OVCAR-3 cells; summary of the method: as §1
EKVX = assay: Cytotoxicity against human EKVX cells; summary of the method: as §1
SF-539 = assay: Cytotoxicity against human SF539 cells; summary of the method: as §1
SK-MEL-5 = assay: Cytotoxicity against human SK-MEL-5 cells; summary of the method: as §1
K562 = assay: Cytotoxicity against human K562 cells; summary of the method: as §1
BT-549 = assay: Cytotoxicity against human BT549 cells; summary of the method: as §1
M14 = assay: Cytotoxicity against human M14 cells; summary of the method: as §1
SF-295 = assay: Cytotoxicity against human SF295 cells; summary of the method: as §1
SK-MEL-28 = assay: Cytotoxicity against human SK-MEL-28 cells; summary of the method: as §1
RXF 393 = assay: Cytotoxicity against human RXF393 cells; summary of the method: as §1
SF-268 = assay: Cytotoxicity against human SF268 cells; summary of the method: as §1
MDA-MB-435 = assay: Cytotoxicity against human MDA-MB-435 cells; summary of the method: as §3
SW-620 = assay: Cytotoxicity against human SW620 cells; summary of the method: as §2
UACC-257 = assay: Cytotoxicity against human UACC257 cells; summary of the method: as §2
SK-OV-3 = assay: Cytotoxicity against human SKOV3 cells; summary of the method: as §1
UO-31 = assay: Cytotoxicity against human UO31 cells; summary of the method: as §2
MDA-MB-231 = assay: Cytotoxicity against human MDA-MB-231 cells; summary of the method: as §1
DU-145 = assay: Cytotoxicity against human DU145 cells; summary of the method: as §1
OVCAR-5 = assay: Cytotoxicity against human OVCAR5 cells; summary of the method: as §1
CAKI-1 = assay: Cytotoxicity against human Caki1 cells; summary of the method: as §1
HT-29 = assay: Cytotoxicity against human HT-29 cells; summary of the method: as §3
HCT-15 = assay: Cytotoxicity against human HCT15 cells; summary of the method: as §1
ACHN = assay: Cytotoxicity against human ACHN cells; summary of the method: as §1
PC-3 = assay: Cytotoxicity against human PC3 cells; summary of the method: as §1
NCI/ADR-RES = assay: Cytotoxicity against human NCI/ADR-RES cells; summary of the method: as §1
MCF7 = assay: Cytotoxicity against human MCF7 cells; summary of the method: as §1
OVCAR-4 = assay: Cytotoxicity against human OVCAR4 cells; summary of the method: as §1
SR = assay: Cytotoxicity against human SR cells; summary of the method: as §1
HL-60 = assay: Cytotoxicity against human HL60 cells; summary of the method: as §1
HOP-92 = assay: Cytotoxicity against human HOP92 cells; summary of the method: as §1
HCC 2998 = assay: Cytotoxicity against human HCC2998 cells; summary of the method: as §1
T47D = assay: Cytotoxicity against human T47D cells; summary of the method: as §2
TK-10 = assay: Cytotoxicity against human TK10 cells; summary of the method: as §2
[2] = Cytotoxicity against human […] cells; summary of the method: as §1
[3] = read-out: LC50 (the source's name)

Compound: CN1C(N)=NC(=O)/C1=C/c1cn(Cc2ccccc2Br)c2ccccc12
- GI50 (SNB-75): 1.58 µM
- LC50 (concentration lethal to 50% of cells) (SNB-75): 18.6 µM
- GI50 (HCT-116): 2.42 µM
- CC50 (HCT-116; [3]): 30.9 µM
- GI50 (SNB-19): 4.5 µM
- CC50 (SNB-19; [3]): 43.8 µM
- GI50 [1]: 3.97 µM
- LC50 [1]: > 100 µM
- GI50 (NCI-H322M): 11 µM
- CC50 (NCI-H322M; [3]): > 100 µM
- GI50 (A498): 13.9 µM
- CC50 (A498; [3]): 53.1 µM
- GI50 (HOP-62): 8.78 µM
- CC50 (HOP-62; [3]): 51.2 µM
- GI50 (IGROV-1): 20 µM
- CC50 (IGROV-1; [3]): > 100 µM
- GI50 (A549): 28.7 µM
- CC50 (A549; [3]): > 100 µM
- GI50 (LOX IMVI): 1.97 µM
- LC50 (LOX IMVI): 9.37 µM
- GI50 (CCRF-CEM): 2.54 µM
- CC50 (CCRF-CEM; [3]): 36.2 µM
- GI50 (NCI-H226): 1.37 µM
- LC50 (NCI-H226): 69.9 µM
- GI50 (SK-MEL-2): 5.73 µM
- CC50 (SK-MEL-2; [3]): > 100 µM
- GI50 (NCI-H23): 8.07 µM
- LC50 (concentration lethal to 50% of cells) (NCI-H23): 54.8 µM
- GI50 (Malme-3M): 3.3 µM
- CC50 (Malme-3M; [3]): 73.8 µM
- GI50 (MOLT-4): 4.57 µM
- CC50 (MOLT-4; [3]): > 100 µM
- GI50 (KM12): 5.71 µM
- CC50 (KM12; [3]): 50.8 µM
- GI50 (U-251): 3.01 µM
- CC50 (U-251; [3]): 66.2 µM
- GI50 (786-0): 6.15 µM
- LC50 (786-0): 46.2 µM
- GI50 (SN12C): 6.07 µM
- CC50 (SN12C; [3]): 76.3 µM
- GI50 (COLO 205): 2.21 µM
- CC50 (COLO 205; [3]): 12.3 µM
- GI50 (NCI-H522): 5.38 µM
- LC50 (NCI-H522): > 100 µM
- GI50 (NCI-H460): 3.95 µM
- CC50 (NCI-H460; [3]): 56.8 µM
- GI50 (MDA-MB-468): 1.69 µM
- LC50 (MDA-MB-468): 6.9 µM
- GI50 (OVCAR-8): 10.1 µM
- CC50 (OVCAR-8; [3]): > 100 µM
- GI50 (OVCAR-3): 1.95 µM
- CC50 (OVCAR-3; [3]): 7.35 µM
- GI50 (EKVX): 58.1 µM
- CC50 (EKVX; [3]): > 100 µM
- GI50 (SF-539): 1.73 µM
- CC50 (SF-539; [3]): 6.94 µM
- GI50 (SK-MEL-5): 3.38 µM
- LC50 (SK-MEL-5): 42.3 µM
- GI50 (K562): 2.45 µM
- CC50 (K562; [3]): 77.4 µM
- GI50 (BT-549): 2.05 µM
- CC50 (BT-549; [3]): > 100 µM
- GI50 (M14): 4.46 µM
- LC50 (M14): 47.8 µM
- GI50 (SF-295): 4.96 µM
- CC50 (SF-295; [3]): > 100 µM
- GI50 (SK-MEL-28): 4.14 µM
- CC50 (SK-MEL-28; [3]): 38.4 µM
- GI50 (RXF 393): 2.77 µM
- CC50 (RXF 393; [3]): 53.7 µM
- GI50 (SF-268): 5.38 µM
- CC50 (SF-268; [3]): 59.8 µM
- GI50 (MDA-MB-435): 4.97 µM
- CC50 (MDA-MB-435; [3]): 68.6 µM
- GI50 (SW-620): 3.68 µM
- CC50 (SW-620; [3]): 43.3 µM
- GI50 (UACC-257): 12.9 µM
- LC50 (UACC-257): 66.9 µM
- GI50 (SK-OV-3): 11.9 µM
- CC50 (SK-OV-3; [3]): 49.9 µM
- GI50 (UO-31): 7.95 µM
- CC50 (UO-31; [3]): > 100 µM
- GI50 (MDA-MB-231): 4.07 µM
- LC50 (MDA-MB-231): 46.7 µM
- GI50 (DU-145): 82.1 µM
- CC50 (DU-145; [3]): 68.8 µM
- GI50 (OVCAR-5): 2.12 µM
- CC50 (OVCAR-5; [3]): 29 µM
- GI50 (CAKI-1): 68.1 µM
- CC50 (CAKI-1; [3]): > 100 µM
- GI50 (HT-29): 2.18 µM
- CC50 (HT-29; [3]): 6.94 µM
- GI50 (HCT-15): 19.8 µM
- CC50 (HCT-15; [3]): > 100 µM
- GI50 (ACHN): 11.8 µM
- CC50 (ACHN; [3]): 59 µM
- GI50 (PC-3): 10.4 µM
- CC50 (PC-3; [3]): 48.1 µM
- GI50 (NCI/ADR-RES): > 100 µM
- CC50 (NCI/ADR-RES; [3]): > 100 µM
- GI50 (MCF7): 2.25 µM
- CC50 (MCF7; [3]): 48.1 µM
- GI50 (OVCAR-4): 2.41 µM
- CC50 (OVCAR-4; [3]): 25.2 µM
- GI50 (SR): 1.96 µM
- CC50 (SR; [3]): 72.7 µM
- GI50 (HL-60): 1.85 µM
- LC50 (HL-60): 21 µM
- GI50 (HOP-92): 2.98 µM
- CC50 (HOP-92; [3]): 44.5 µM
- GI50 (HCC 2998): 6.95 µM
- CC50 (HCC 2998; [3]): 47.2 µM
- GI50 (T47D): 1.68 µM
- CC50 (T47D; [3]): 13.1 µM
- GI50 (TK-10): 6.84 µM
- CC50 (TK-10; [3]): > 100 µM
- GI50 [2]: 1.19 µM
- LC50 (concentration lethal to 50% of cells) [2]: 65.9 µM
